For two compounds, viability, EC50 and Activity results are on record in ChEMBL document CHEMBL4316642, “Discovery of 1,4-Naphthoquinones as a New Class of Antiproliferative Agents Targeting GPR55” (ACS Med Chem Lett, 2019).

The source made the active and inactive calls. The calls are words filed in the database; no cut-off is given here.

Format in all cases: cell-based
The nature of data set [1]: Cytotoxicity in human PBMC assessed as cell viability at 100 uM incubated for 24 to 48 hrs hrs by trypan blue dye exclusion assay. As to conditions: PBMC (peripheral blood mononuclear cells), read-out: Activity. A digest of the protocol:
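Peripheral blood mononuclear cells exposed at 100 μM for 24 or 48 h; viability scored by trypan blue dye exclusion, reported as percent viable cells.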

The next data set has as its system MCF-10A. Kind of data set: Cytotoxicity in human MCF10A cells assessed as reduction in cell viability incubated for 24 hrs by MTT assay. A digest of the protocol: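 EC50 from MTT viability after 24 h exposure; values in micromolar, mean of triplicate (n = 3) determinations. MCF10A described as […]; MDA-MB-231 noted as GPR55-overexpressing.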
In general terms: Tetrazolium dyes change colour on reduction, which living cells bring about.

Data set [2] addresses G-protein coupled receptor 55 (Homo sapiens) (UniProt Q9Y2T6). Description: Inverse agonist activity at GPR55 in human MDA-MB-231 cells assessed as reduction in cell viability at 5 uM incubated for 24 hrs by MTT assay.
Data set [3] shares this target. Kind of data set: Inverse agonist activity at GPR55 in human MDA-MB-468 cells assessed as reduction in cell viability at 5 uM treated 30 mins after 10 uM GPR55 selective antagonist CID16020046 treatment followed by incubation for 24 hrs by MTT assay. Put shortly:
(§1)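 Cells pretreated with GPR55 antagonist CID16020046 for 30 min before test compound addition; proliferation compared against DMSO-treated cells.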

Data set [4] shares this target. Description: Inverse agonist activity at GPR55 in human MCF7 cells assessed as reduction in cell viability at 5 uM treated 30 mins after 10 uM GPR55 selective antagonist CID16020046 treatment followed by incubation for 24 hrs by MTT assay. Put shortly: as §1
For data set [5] the target is unchanged. Description: Inverse agonist activity at GPR55 in human MDA-MB-468 cells assessed as reduction in cell viability at 5 uM incubated for 24 hrs by MTT assay.
Data set [6] has the same target. Description: Inverse agonist activity at GPR55 in human T47D cells assessed as reduction in cell viability at 5 uM incubated for 24 hrs by MTT assay.
For data set [7] the target is unchanged. Kind of data set: Inverse agonist activity at GPR55 in human MCF7 cells assessed as reduction in cell viability at 5 uM incubated for 24 hrs by MTT assay.
Data set [8] has the same target. Description: Inverse agonist activity at GPR55 in human T47D cells assessed as reduction in cell viability at 5 uM treated 30 mins after 10 uM GPR55 selective antagonist CID16020046 treatment followed by incubation for 24 hrs by MTT assay.
Data set [9] has the same target. Kind of data set: Inverse agonist activity at GPR55 in human MDA-MB-231 cells assessed as reduction in cell viability at 5 uM treated 30 mins after 10 uM GPR55 selective antagonist CID16020046 treatment followed by incubation for 24 hrs by MTT assay. A digest of the protocol: as §1

Sequence of G-protein coupled receptor 55 (Homo sapiens) (Q9Y2T6 whole entry): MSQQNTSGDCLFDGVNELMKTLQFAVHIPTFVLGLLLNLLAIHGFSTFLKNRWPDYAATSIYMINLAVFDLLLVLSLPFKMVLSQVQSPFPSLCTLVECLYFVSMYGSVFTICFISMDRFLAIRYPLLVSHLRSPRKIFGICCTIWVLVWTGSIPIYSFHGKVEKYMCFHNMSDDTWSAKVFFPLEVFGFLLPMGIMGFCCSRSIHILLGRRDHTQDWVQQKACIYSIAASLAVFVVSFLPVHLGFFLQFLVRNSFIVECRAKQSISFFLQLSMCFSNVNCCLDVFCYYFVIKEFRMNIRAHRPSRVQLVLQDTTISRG

As to `O=C1C(Cl)=C(N2CCCCC2)C(=O)c2c(O)ccc(O)c21`, the viability at 100 µM in data set [1] amounted to 65%. Further, the EC50 (commonly the concentration that produces a half-maximal response) in the data set with MCF-10A is 2.5 µM.

With `O=C1C(Cl)=C(N2CCOCC2)C(=O)c2c(O)ccc(O)c21`, the result in [2], in data set [5] and in data set [7] was Active. Besides, the result in [3], in data set [4], in data set [6], in data set [8] and in data set [9] was inactive. Further, the viability at 100 µM in [1] stood at 70%. Besides, the EC50 in the data set with MCF-10A stood at 3.7 µM.
